For data set [1], the system named is HeLa (cervical cancers) cells. In words: MTT antiproliferative assay, HeLa. Format: cell-based, human. The following applies: for IC50: Homo sapiens, 72 h. In short, it runs like this: (§1)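 Cells from ECACC were grown in MEM with 10% FBS, non-essential amino acids and penicillin-streptomycin, at 37 °C and 5% CO2. Cells were seeded at 5000 per well, left overnight, then exposed to test compound 72 h. MTT was added for 4 h, and formazan was dissolved in DMSO (60 min, 37 °C) and read at 545 nm. Compounds giving >50% inhibition at 10 μM were rerun over 0.1–30 μM for IC50. Two independent experiments used five wells each, with cisplatin as positive control.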
(Tetrazolium dyes change colour on reduction, which living cells bring about.)

Data set [2] has as its system MCF7 (breast cancer) cells. Kind of data set: MTT antiproliferative assay, MCF7. The following applies: for IC50: MCF-7, MTT, 72 h; for Lipophilic efficiency (LipE = pIC50 – logP): MCF-7. It counts as cell-based, human. In short, it runs like this:
as §1

For data set [3], the system named is MDA-MB-231 (breast cancer) cells. In words: MTT antiproliferative assay, MDA-MB-231. Format: cell-based, human. The following applies: for IC50: Homo sapiens, MDA-MB-231, 72 h, MDA-MB-231, MTT, 72 h; for Lipophilic efficiency (LipE = pIC50 – logP): MDA-MB-231. In short, it runs like this:
as §1

Data set [4] concerns A2780 (ovarian cancer) cells. Kind of data set: MTT antiproliferative assay, A2780. Conditions: for Lipophilic efficiency (LipE = pIC50 – logP): A2780; for IC50: Homo sapiens, A2780, 72 h. It counts as cell-based, human. In short, it runs like this:
as §1

A short description of data set [5]: Kinetic aqueous solubility. It counts as physicochemical. The following applies: PBS buffer, pH 7.4, aqueous buffer, kinetic from dmso stock. In a few lines: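 10 mM DMSO stocks were diluted into PBS pH 7.4 to a 500 μM target and shaken 2 h at room temperature. Samples were vacuum-filtered, diluted with acetonitrile to prevent precipitation, and scanned by UV-vis over 250–500 nm. Concentration was derived from a 3-point calibration at each compound's λmax.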

Data set [6] is described as follows: Intestinal-specific PAMPA. The following applies: pH 6.5. It counts as in vitro ADME. In short, it runs like this: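 Donor solutions at nominal 500 μM came from 10 mM DMSO stocks diluted in phosphate donor buffer, pH 6.5. The acceptor buffer held 5% DMSO. The membrane was phosphatidylcholine plus cholesterol in chloroform/dodecane/hexane (5:25:70 v/v). Plates were incubated 4 h at 37 °C, covered. Acceptor UV-vis absorbance was read over 250–500 nm. Pa was calculated by the Wohnsland–Faller equation from acceptor versus equilibrium absorbance at λmax.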
(In PAMPA a lipid-coated filter parts donor from acceptor wells.)

Molecules are shown by their SMILES. Converted amounts (≈) assume the structure as drawn.

The results in this text go back to publication PMC11168086 (RSC Advances, 2024).

The IC50 is the point on the concentration scale where inhibition reaches its midpoint. A higher IC50 goes with lower potency. By kinetic solubility is commonly meant solubility judged after dilution from a stock solution rather than from solid. Broadly, the Papp is the rate of passage across a membrane or cell layer, normalised by area and donor concentration. A lower Papp goes with poor permeation.

Turning to `C[C@@H]1CC[C@@H]([C@](O)(CNCc2ccccc2)COCc2ccc(F)cc2)[C@H](OCc2ccc(F)cc2)C1` [Compound 44a], the “Lipophilic efficiency (LipE = pIC50 – logP)” value is −0.78 in data set [1], −0.59 in data set [2], −0.81 in data set [3] and −1.00 in data set [4]. For the same compound, the 50% inhibitory concentration (IC50) in data set [1] was 1300 nM; in data set [2] (Homo sapiens, MCF7, 72 h), 880 nM; in data set [3] it was 1500 nM; in data set [4] it was 2200 nM. The solubility (kinetic) at 2 h in data set [5] was determined as 163 ± 1.6 µM (≈ 83.1 µg/mL). In data set [6], this compound displayed a Papp at 4 h, 500 μM of 28.8 ± 2.9 ×10⁻⁶ cm/s.
Consider `C[C@@H]1CC[C@@H]([C@@](O)(CNCc2ccccc2)COCc2ccc(F)cc2)[C@H](OCc2ccc(F)cc2)C1` [Compound 44b], for which the “Lipophilic efficiency (LipE = pIC50 – logP)” value is −1.12 in data set [1], −0.63 in data set [2], −1.08 in data set [3] and −0.97 in data set [4]. Besides, the IC50 in data set [1] worked out at 3000 nM; in data set [2] (Homo sapiens, MCF7, 72 h) it was 960 nM; in data set [3] it was 2700 nM; in data set [4], 2100 nM. The solubility (kinetic) at 2 h in data set [5] worked out at 97 ± 2.8 µM (≈ 49.4 µg/mL). The same compound yielded an apparent permeability coefficient (Papp) at 4 h, 500 μM in data set [6] of 23.2 ± 2.7 ×10⁻⁶ cm/s.
Take `C[C@@H]1CC[C@@H]([C@](O)(CNCc2ccc(F)cc2)COCc2ccc(F)cc2)[C@H](OCc2ccc(F)cc2)C1` [Compound 45a]: the “Lipophilic efficiency (LipE = pIC50 – logP)” value in data set [1] is −1.23; in data set [2], −0.69; in data set [3], −1.02; in data set [4], −1.12. In addition, the 50% inhibitory concentration (IC50) is 2900 nM in data set [1]; less than 1000 nM in data set [2] (Homo sapiens, MCF7, 72 h); 840 nM in data set [2]; 1800 nM in data set [3]; 2300 nM in data set [4]. Also, in data set [5], the solubility (kinetic) at 2 h turned out to be 122 ± 4.5 µM (≈ 64.4 µg/mL). Besides, the Papp at 4 h, 500 μM in data set [6] stood at 33.3 ± 3 ×10⁻⁶ cm/s.
For `COc1ccc(CNC[C@](O)(COCc2ccc(F)cc2)[C@@H]2CC[C@@H](C)C[C@H]2OCc2ccc(F)cc2)cc1` [Compound 46a], the “Lipophilic efficiency (LipE = pIC50 – logP)” value in data set [1] was −1.33; in data set [3] it was −1.22; in data set [4], −1.12. Moreover, the 50% inhibitory concentration (IC50) is 2500 nM in data set [1]; less than 1000 nM in data set [2] (Homo sapiens, MCF7, 72 h); 900 nM in data set [2]; 1900 nM in data set [3]; 1500 nM in data set [4]. Also, in data set [5], the solubility (kinetic) at 2 h was found to be 88 ± 0.9 µM (≈ 47.5 µg/mL). This compound also came in with a Papp at 4 h, 500 μM in data set [6] of 29.5 ± 3.6 ×10⁻⁶ cm/s.
In the case of `COc1ccc(COC[C@@](O)(CNCc2ccccc2)[C@@H]2CC[C@@H](C)C[C@H]2OCc2ccc(OC)cc2)cc1` [Compound 50a], the “Lipophilic efficiency (LipE = pIC50 – logP)” value in data set [1] is −1.23; in data set [2], −0.83; in data set [3], −1.01; in data set [4], −0.88. Further, the IC50 in data set [1] was determined as 3700 nM; in data set [2] (Homo sapiens, MCF7, 72 h), 1400 nM; in data set [3], 2200 nM; in data set [4], 1600 nM. In data set [5], this compound came in with a kinetic solubility at 2 h of 202 ± 1 µM (≈ 108 µg/mL). Further, the Papp at 4 h, 500 μM in data set [6] amounted to 32.4 ± 7.6 ×10⁻⁶ cm/s.
In the case of `COc1ccc(COC[C@@](O)(CNCc2ccc(F)cc2)[C@@H]2CC[C@@H](C)C[C@H]2OCc2ccc(OC)cc2)cc1` [Compound 51a], the entries for the “Lipophilic efficiency (LipE = pIC50 – logP)” value in data set [1], in data set [2] and in data set [4] were −1.08, −0.84 and −0.80, respectively. Also, the half-inhibitory concentration (IC50) in data set [1] is 2800 nM; in data set [2] (Homo sapiens, MCF7, 72 h), 1600 nM; in data set [3], 1900 nM; in data set [4] it was 1500 nM. The kinetic solubility at 2 h in data set [5] turned out to be 259 ± 1.3 µM (≈ 143 µg/mL). For the same compound, in data set [6], the apparent permeability coefficient (Papp) at 4 h, 500 μM worked out at 19.7 ± 1.6 ×10⁻⁶ cm/s.
`COc1ccc(CNC[C@](O)(COCc2ccc(OC)cc2)[C@@H]2CC[C@@H](C)C[C@H]2OCc2ccc(OC)cc2)cc1` [Compound 52a]: the “Lipophilic efficiency (LipE = pIC50 – logP)” value in data set [1] is −0.57; in data set [2], −0.43; in data set [3] it was −0.50; in data set [4] it was −0.40. The IC50 came to 2000 nM in data set [1]; 1400 nM in data set [2] (Homo sapiens, MCF7, 72 h); 1700 nM in data set [3]; 1300 nM in data set [4]. In addition, in data set [5], the solubility (kinetic) at 2 h was 107 ± 2.6 µM (≈ 60.3 µg/mL). The compound further came in with an apparent permeability (Papp) at 4 h, 500 μM in data set [6] of 23.7 ± 3.8 ×10⁻⁶ cm/s.
